Test results reported in ChEMBL document CHEMBL1124035, “1-Amino-substituted 4-methyl-5H-pyrido[4,3-b]indoles (gamma-carbolines) as tricyclic analogues of ellipticines: a new class of antineoplastic agents” (1988).

Columns and labels:
Mus musculus [1] = assay: Median survival day of B16 melanoma infected mice, when a dose of 10 mg/kg administered intraperitoneally; type: functional; settings: route intraperitoneal
Procedure, shortened: (§1)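 B16 melanoma in hybrid BD F1 mice. At D0 each mouse was inoculated ip with 0.5 mL of homogenate made from 1 g of tumour in 10 mL of physiological serum. Compounds were given ip daily at the stated doses for 9 days (D1-9), with cis-platinum 0.5 mg/kg under the same schedule as positive control.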

Mus musculus [2] = assay: […] in C38 adenocarcinoma cell line when a dose of 25 mg/kg administered intravenously in mice; type: functional, MC-38; settings: route intravenous
Procedure, shortened: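 C38 colon adenocarcinoma in hybrid BD F1 mice, 10 per test. A standard 3-mm³ tumour fragment was implanted sc. Drugs were given iv at the stated doses on D1 or on D2 + D9, following the Geran et al. NCI protocol.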

Mus musculus [3] = assay: Median survival day in P388 cell line when a dose of 100 mg/kg administered intravenously to mice; type: functional; settings: route intravenous
Procedure, shortened: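 P388 leukaemia in CDF1 hybrid mice, 10 per group. At D0, 10^6 viable cells were inoculated ip, followed by a single iv dose on D1. Weight change, median survival day, T/C (treated/control median survival × 100) and survivors at D30 were recorded.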

Mus musculus [4] = assay: Antitumor activity against P388 cells at a dose of 5 mg/kg administered intraperitoneally to mice; type: functional; settings: route intraperitoneal
Mus musculus [5] = assay: Antitumor activity against P388 cells at a dose of 50 mg/kg administered intravenously to mice; type: functional; settings: route intravenous
Procedure, shortened: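 P388 (10^6 cells) or L1210 (10^5 cells) leukemia was inoculated ip in mice at D0, followed by a single iv drug treatment on D1. Weight change was recorded. T/C % = median survival day of treated / controls × 100; survivors noted at D30; 10-15 mice per group.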

Mus musculus [6] = assay: Antitumor activity against P388 cells at a dose of 10 mg/kg administered intraperitoneally to mice; type: functional; settings: route intraperitoneal
Mus musculus [7] = assay: Weight change in g when a dose of 5 mg/kg administered intraperitoneally to P388 leukemia infected mice; type: functional; settings: route intraperitoneal
Procedure, shortened: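 P388 model with a single ip dose. Mice (10 per group) were inoculated ip at D0 with 10^6 P388 cells and given one ip drug dose at D1. Body-weight change (g), median survival day, T/C and survivors at D30 were recorded.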

Mus musculus [8] = assay: Survivors at day D32 when a dose of 25 mg/kg administered intravenously to mice (C38 adenocarcinoma cell lines) when tested in 10 mice; type: functional; settings: route intravenous
Procedure, shortened: (§2)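 Hybrid BDF1 mice, 10 per test, were implanted sc with a standard 3-mm³ fragment of C38 colon adenocarcinoma. Drug was given iv either on D1 alone or on D2 and D9. Animals were followed per NCI (Geran) protocol.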

Mus musculus [9] = assay: Survivors at day 30 when a dose of 50 mg/kg administered intravenously to P388 (iv) to L1210 leukemia mice model; type: functional
Mus musculus [10] = assay: Survivors at day 60 when a dose of 1.25 mg/kg to B16 melanoma infected when tested in 10 mice; type: functional
Mus musculus [11] = assay: Survivors at day D30 when a dose of 20 mg/kg administered intravenously to L1210 leukemia mice model; type: functional; settings: route intravenous
Mus musculus [12] = assay: Antitumor activity against C38 adenocarcinoma model at a dose of 25 mg/kg administered intravenously in mice; tumor volume at D38 (T/C); type: functional; settings: route intravenous
Procedure, shortened: (§3)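 Hybrid BD F1 mice, 10 per group, were implanted sc with a standard 3-mm3 C38 colon adenocarcinoma fragment. Drugs were given iv at the stated doses on D1 or on D2 + D9. Read-out was tumor size in treated versus control mice (T/C) at the day stated.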

Mus musculus [13] = assay: Antitumor activity against C38 adenocarcinoma cells at a dose of 50 mg/kg administered intravenously in mice; tumor volume at D38 (T/C); type: functional, MC-38; settings: route intravenous; procedure, shortened: as §3
Mus musculus [14] = assay: Median survival day in L1210 leukemia mice model when a dose of 20 mg/kg administered intravenously; type: functional; settings: route intravenous
Procedure, shortened: (§4)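 L1210 leukaemia in CDF1 hybrid male or female mice, 10 per group. At D0, 10^5 viable cells were inoculated ip, followed by a single iv dose on D1. Median survival day was recorded, and T/C was calculated as treated/control median survival × 100.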

Mus musculus [15] = assay: Median survival day of B16 melanoma infected mice when a dose of 1.25 mg/kg administered intraperitoneally; type: functional; settings: route intraperitoneal; procedure, shortened: as §1
Mus musculus [16] = assay: Median survival day in L1210 leukemia mice model when a dose of 40 mg/kg administered intravenously; type: functional; settings: route intravenous; procedure, shortened: as §4
Mus musculus [17] = assay: Antitumor activity against P388 cells at a dose of 80 mg/kg administered intraperitoneally to P388 leukemia model; type: functional; settings: dose 40 mg/kg; route intraperitoneal; in the assay text read “40 mg/kg” for “80 mg/kg”
Procedure, shortened: (§5)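 Mice were inoculated ip with 10^6 P388 leukemia cells at D0, then given a single ip drug dose on D1. Weight change was recorded. T/C % = median survival day of treated / controls × 100; survivors counted at D30; 10 mice per dose group, 20 controls.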

Mus musculus [18] = assay: Antitumor activity against P388 cells at a dose of 10 mg/kg administered intraperitoneally to P388 leukemia model; type: functional; settings: route intraperitoneal; procedure, shortened: as §5
Mus musculus [19] = assay: Weight change in g when a dose of 5 mg/kg administered intraperitoneally B16 melanoma infected mice; type: functional; settings: route intraperitoneal
Procedure, shortened: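 Hybrid BDF1 mice were inoculated ip at D0 with 0.5 mL of B16 melanoma homogenate (1 g tumor in 10 mL physiological serum). Drug was given ip daily on days 1-9, with cis-platinum 0.5 mg/kg as positive control on the same schedule.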

Mus musculus [20] = assay: Survivors at day D30 when a dose of 20 mg/kg administered intravenously to L1210 leukemia mice model; 0/10; type: functional; settings: route intravenous
Mus musculus [21] = assay: Survivors at day D30 when a dose of 40 mg/kg administered intravenously to L1210 leukemia mice model; 0/10; type: functional; settings: route intravenous
Mus musculus [22] = assay: Survivors at day D38 when a dose of 100 mg/kg administered intravenously to C38 adenocarcinoma cell lines on D1 to mice; 10/10; type: functional, MC-38; settings: route intravenous; procedure, shortened: as §2
Mus musculus [23] = assay: Weight change in g when a dose of 40 mg/kg intravenous administration to L1210 leukemia mice model; type: functional
Procedure, shortened: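 Mice received 10^5 L1210 leukemia cells ip at D0, then a single iv drug dose at D1. Read-outs were weight change (g), median survival day, T/C % and survivors at D30.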

Mus musculus [24] = assay: Median survival day in B16 melanoma cell line when a dose of 10 mg/kg administered intraperitoneally to mice; type: functional; settings: route intraperitoneal; procedure, shortened: as §1
Mus musculus [25] = assay: Median survival day in B16 melanoma cell line when a dose of 2.5 mg/kg administered intraperitoneally to mice; type: functional; settings: route intraperitoneal; procedure, shortened: as §1
Mus musculus [26] = assay: Median survival day in B16 melanoma cell line when a dose of 5 mg/kg administered intraperitoneally to mice; type: functional; settings: route intraperitoneal; procedure, shortened: as §1
Mus musculus [27] = assay: Antitumor activity against P388 cells at a dose of 80 mg/kg administered intraperitoneally P388 Leukemia model; type: functional; settings: route intraperitoneal; procedure, shortened: as §5
Mus musculus [28] = assay: Antitumor activity against P388 cells at a dose of 20 mg/kg administered intraperitoneally P388 Leukemia model; type: functional; settings: route intraperitoneal; procedure, shortened: as §5
Mus musculus [29] = assay: Survivors at day 30 when a dose of 20 mg/kg to P388 leukemia model; 0/10; type: functional
Mus musculus [30] = assay: Survivors at day 30 when a dose of 40 mg/kg to P388 leukemia model; 0/10; type: functional
Mus musculus [31] = assay: Survivors at day 60 when a dose of 10 mg/kg to B16 melanoma infected mice; 4/10; type: functional

Cc1cnc(NCCCN(C)C)c2c3cc(O)ccc3n(C)c12
Median survival day (Mus musculus [1]): 11.75 | Median tumoral volume (Mus musculus [2]): 0 cm*3 | Median survival day (Mus musculus [3]): 25.75 | T/C (Mus musculus [4]): 173% | T/C (Mus musculus [5]): 163% | T/C (Mus musculus [6]): 167% | Weight change (Mus musculus [7]): -1.2 g | Survivors (Mus musculus [8]): 10 | Survivors (Mus musculus [9]): 1 | Survivors (Mus musculus [10]): 0 | Survivors (Mus musculus [11]): 0 | Tumor volume (Mus musculus [12]): 0% | Tumor volume (Mus musculus [13]): 0%

CCN(CC)CCCNc1ncc(C)c2c1c1cc(O)ccc1n2C
Median survival day (Mus musculus [14]): 11.8 | Median survival day (Mus musculus [15]): 32.25 | Median survival day (Mus musculus [16]): 13.3 | T/C (Mus musculus [17]): 202% | T/C (Mus musculus [18]): 156% | Weight change (Mus musculus [19]): 0.2 g | Survivors (Mus musculus [20]): 0 | Survivors (Mus musculus [21]): 0 | Survivors (Mus musculus [22]): 10 | Weight change (Mus musculus [23]): -0.2 g

CCN(CC)CCCNc1[nH]cc(C)c2nc3ccc(O)cc3c1-2
Median survival day (Mus musculus [24]): 56.25 | Median survival day (Mus musculus [25]): 34 | Median survival day (Mus musculus [26]): 48 | T/C (Mus musculus [27]): 20% | T/C (Mus musculus [28]): 139% | Survivors (Mus musculus [29]): 0 | Survivors (Mus musculus [30]): 0 | Survivors (Mus musculus [31]): 4
